Experimental findings from ChEMBL document CHEMBL3779860, “A Designed Tryptophan- and Lysine/Arginine-Rich Antimicrobial Peptide with Therapeutic Potential for Clinical Antibiotic-Resistant Candida albicans Vaginitis” (J Med Chem, 2016) are described below.

One data set concerns Bacillus subtilis. Briefly: Antimicrobial activity against Bacillus subtilis assessed as inhibition of […] growth after 16 hrs by broth dilution method. Type of data set: functional. In a few lines:
(§1)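 Broth dilution in LB broth; 100 µL of 2 × 10^5 CFU/mL bacterial suspension plus 10 µL sample (stock series in 0.9% NaCl) in 90 µL broth, 37°C for 16 h. Growth read as A600; MIC is the lowest concentration completely inhibiting growth. Mean of three independent experiments run in duplicate.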
A general note: In broth dilution the organism is exposed to a series of concentrations in liquid medium.

A further data set has as its system Escherichia coli. Briefly: Antimicrobial activity against Escherichia coli ATCC 25922 assessed as inhibition of […] growth after 16 hrs by broth dilution method. Type of data set: functional. The note with it: ATCC 25922, 16 h. In a few lines:
as §1

In the next data set the test system is Staphylococcus aureus. Briefly: Antimicrobial activity against Staphylococcus aureus ATCC 2592 assessed as inhibition of […] growth after 16 hrs by broth dilution method. Type of data set: functional. The note with it: ATCC 2592, 16 h. In a few lines:
as §1

Data set [1] deals with Mus musculus. Briefly: Antiinflammatory activity in antibiotic resistant Candida albicans clinical isolate 08030809 induced mouse vaginitis model assessed as microabscess number in vaginal tissue at 200 ug administered as intravaginal instillation measured after 16 days by hematoxylin-eosin staining based microscopic method (reference value: 61). Type of data set: functional, Vagina. In a few lines: (§2)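 Mice given weekly subcutaneous estradiol valerate (0.5 mg in 0.1 mL vegetable oil) 72 h before infection. Infected intravaginally with 20 µL of 10^7 CFU/mL C. albicans 08030809. Intravaginal instillation of 20 µL daily for 16 days. Vaginal canals excised after lavage, formalin-fixed, paraffin-embedded, HE-stained. Microabscesses counted per high-power field over 6 fields per section, three independent experiments.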

For data set [2], the system named is Mus musculus. Briefly: Antiinflammatory activity in antibiotic resistant Candida albicans clinical isolate 08030809 induced mouse vaginitis model assessed as reduction in TNF-alpha secretion in vaginal tissue at 10 mg/ml administered as intravaginal instillation measured on day 10 by ELISA. Type of data set: functional, organism-based. The note with it: Vagina. The gist of the method: (§3)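 Same estradiol-primed mouse model, infected intravaginally with C. albicans 08030809 and treated by intravaginal instillation (20 µL/mouse). Vaginal canals excised on day 10 of treatment and homogenised in 0.9% NaCl. Supernatant taken after 2,000 g for 15 min. TNF-α, IL-6, IL-1β and IL-10 measured by ELISA. Mean ± SE of three independent experiments; unpaired t-test versus vehicle.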
On the technique in general: An ELISA detects its analyte on a solid surface through an enzyme-linked reagent.

Data set [3] relates to Mus musculus. Briefly: Antiinflammatory activity in antibiotic resistant Candida albicans clinical isolate 08030809 induced mouse vaginitis model assessed as reduction in IL-6 secretion in vaginal tissue at 10 mg/ml administered as intravaginal instillation measured on day 10 by ELISA. Type of data set: functional, organism-based. Particulars: Vagina. In a few lines: as §3

Data set [4] deals with Mus musculus. Briefly: Antiinflammatory activity in antibiotic resistant Candida albicans clinical isolate 08030809 induced mouse vaginitis model assessed as reduction in IL-1beta secretion in vaginal tissue at 10 mg/ml administered as intravaginal instillation measured on day 10 by ELISA. The note with it: Vagina. Type of data set: functional, organism-based. In a few lines: as §3

Data set [5] concerns Mus musculus. Briefly: Antiinflammatory activity in antibiotic resistant Candida albicans clinical isolate 08030809 induced mouse vaginitis model assessed as reduction in IL-10 secretion in vaginal tissue at 10 mg/ml administered as intravaginal instillation measured on day 10 by ELISA. The note with it: Vagina. Type of data set: functional, organism-based. In a few lines: as §3

Data set [6] has as its system Candida albicans. Briefly: Antimicrobial activity against antibiotic resistant Candida albicans clinical isolate 08030809 in mouse vaginitis model assessed as colony count in lavage liquid of vagina at 10 mg/ml administered as intravaginal instillation measured on day 16. Type of data set: functional.
For data set [7], the system named is Mus musculus. Briefly: Antiinflammatory activity in antibiotic resistant Candida albicans clinical isolate 08030809 induced mouse vaginitis model assessed as microabscess number in vaginal tissue at 200 ug administered as intravaginal instillation measured on day 6 by hematoxylin-eosin staining based microscopic method (reference value: 61). Type of data set: functional, Vagina. The gist of the method:
as §2

Data set [8] relates to Candida albicans. Briefly: Antimicrobial activity against antibiotic resistant Candida albicans clinical isolate 08030809 assessed as clone count at 10 mg/ml after 1 min by colony counting assay (reference value: 62 +/- 7 CFU). Type of data set: functional.
Data set [9] relates to Candida albicans. Briefly: Antimicrobial activity against antibiotic resistant Candida albicans clinical isolate 08030809 assessed as clone count at 10 mg/ml after 10 mins by colony counting assay (reference value: 102 +/- 11 CFU). Type of data set: functional.
Data set [10] concerns Candida albicans. Briefly: Antimicrobial activity against antibiotic resistant Candida albicans clinical isolate 08030809 assessed as clone count at 10 mg/ml after 30 mins by colony counting assay (reference value: 156 +/- 16 CFU). Type of data set: functional.
The test system of data set [11] is Candida albicans. Briefly: Antimicrobial activity against antibiotic resistant Candida albicans clinical isolate 08030809 assessed as clone count at 10 mg/ml after 1 hr by colony counting assay (reference value: 228 +/- 23 CFU). Type of data set: functional.
For data set [12], the system named is Candida albicans. Briefly: Antimicrobial activity against antibiotic resistant Candida albicans clinical isolate 08030809 assessed as clone count at 10 mg/ml after 3 hrs by colony counting assay (reference value: 3687 +/- 543 CFU). Type of data set: functional.
For data set [13], the system named is Candida albicans. Briefly: Antimicrobial activity against antibiotic resistant Candida albicans clinical isolate 08030809 assessed as clone count at 10 mg/ml after 6 hrs by colony counting assay (reference value: 14536 +/- 2467 CFU). Type of data set: functional.
Data set [14] concerns Candida albicans. Briefly: Antimicrobial activity against antibiotic resistant Candida albicans clinical isolate 08030809 assessed as clone count at 10 mg/ml after 12 hrs by colony counting assay (reference value: 54153 +/- 8769 CFU). Type of data set: functional.
In data set [15] the test system is Candida albicans. Briefly: Antimicrobial activity against antibiotic resistant Candida albicans clinical isolate 08030809 assessed as clone count at 10 mg/ml after 24 hrs by colony counting assay (Rvb > 10^5 CFU). Type of data set: functional.
The subject of data set [16] is Candida albicans. Briefly: Antimicrobial activity against antibiotic resistant Candida albicans clinical isolate 08030809 in mouse vaginitis model assessed as decrease in colony count in lavage liquid of vagina at 10 mg/ml administered as intravaginal instillation measured on day 16. Type of data set: functional. Particulars: isolate 08030809, Vagina, topical, 384 h.

Data set [17] deals with Candida albicans. Briefly: Effect on cell membrane integrity in antibiotic resistant Candida albicans clinical isolate 08030809 at 20 ug/ml measured every 2 mins upto 20 mins by SYTOX green nucleic acid staining-based fluorescence assay. Type of data set: functional, organism-based. The gist of the method:
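Exponential-phase C. albicans 08030809 was washed and resuspended at 10^6 CFU/mL in 10 mM PBS pH 7.4. Cells were loaded with 0.1 µM (final) SYTOX Green for 15 min at 37°C with shaking, then test samples were added. Fluorescence (ex 488/em 530 nm) was recorded every 2 min as RFU. Mean ± SE of five independent experiments.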

In data set [18] the test system is Candida albicans. Briefly: Antimicrobial activity against Candida albicans ATCC 2002 assessed as inhibition of yeast growth after 16 hrs by broth dilution method. Type of data set: functional. Particulars: ATCC 2002, 16 h. In a few lines:
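Broth microdilution in Sabouraud liquid medium. Samples are stocks in 0.9% NaCl, 10 µL added to 90 µL broth plus 100 µL of 2 × 10^5 CFU/mL yeast suspension. Incubated 16 h at 28°C, growth read by A600. MIC is the lowest concentration completely inhibiting growth; mean of three independent experiments.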

A short description of data set [19]: Induction of hemolysis in human RBC at 320 ug/mL after 30 mins. Type of data set: cell-based, Erythrocyte. Particulars: red blood cells, read-out: Activity. In a few lines:
(§4)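 Serial dilutions were incubated with human erythrocytes for 30 min at 37°C. Supernatant absorbance was read at 540 nm after centrifugation. Hemolysis is expressed as % of the 1% Triton X-100 lysis value, pooled from three independent experiments. The highest concentration tested was 320 µg/mL.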

Data set [20] can be described thus: Hemolytic activity in human RBC after 30 mins. The note with it: for HC10: erythrocyte, 0.5 h; for HC50 at 0.5 h: red blood cells. Type of data set: ADME, cell-based, Erythrocyte. In a few lines: as §4

Values after ≈ are worked out from the molar mass of the structure shown. Active and inactive are the calls of the source. The calls are words filed in the database; no cut-off is given here.

With `CC1(C)S[C@@H]2[C@H](NC(=O)[C@H](N)c3ccccc3)C(=O)N2[C@H]1C(=O)O` [AMPICILLIN], the MIC worked out at 0.02 µg/mL (≈ 0.0572 µM) in the data set on Bacillus subtilis, 18.7 µg/mL (≈ 53.5 µM) in the data set on Escherichia coli and 0.15 µg/mL (≈ 0.429 µM) with Staphylococcus aureus.
With `Clc1ccccc1C(c1ccccc1)(c1ccccc1)n1ccnc1` [CLOTRIMAZOLE], the Activity in the data set on Mus musculus [1] came out at 10; in the data set on Candida albicans [6], 1.2 ×10⁴ CFU/ml; with Mus musculus [7] it was 18; in the data set on Candida albicans [8] it was 42 CFU; with Candida albicans [9], 64 CFU; with Candida albicans [10], 106 CFU. Moreover, the Activity with Candida albicans [11] came to 178 CFU; in the data set with Candida albicans [12], 533 CFU; with Candida albicans [13] it was 2674 CFU; in the data set on Candida albicans [14] it was 15789 CFU; in the data set on Candida albicans [15], 57425 CFU. The result with Mus musculus [2], in the data set with Mus musculus [3], with Mus musculus [4], in the data set on Mus musculus [5] and in the data set on Candida albicans [17] was inactive. In the data set on Candida albicans [16], the inhibition in vivo at 10000 µg/mL amounted to 38%.
Regarding `OC(Cn1cncn1)(Cn1cncn1)c1ccc(F)cc1F` [FLUCONAZOLE], the MIC with Candida albicans [18] is 18.7 µg/mL (≈ 61.1 µM).
In the case of H-KFFRKLKKSVKKRAKEFFKKPRVIGVSIPF-OH, the hemolysis at 0.5 h, 320 ug/mL in data set [19] was 7.4%. Also, the HC10 in data set [20] was above 320 µg/mL. In addition, in data set [20], the HC50 at 0.5 h was above 320 µg/mL. The MIC in the data set on Candida albicans [18] is 4.7 µg/mL; with Bacillus subtilis, 9.38 µg/mL; in the data set with Escherichia coli, 2.34 µg/mL; with Staphylococcus aureus it was above 100 µg/mL.
For “H-VKRFKKFFRKFKKSV-NH2 [listing 1 of 2 here]”, the hemolysis at 0.5 h, 320 ug/mL in data set [19] came out at 7.5%. In data set [20], this compound gave an HC10 above 320 µg/mL and an HC50 at 0.5 h above 320 µg/mL.
On to “H-VKRFKKFFRKFKKSV-NH2 [listing 2 of 2 here]”, for which the minimal inhibitory concentration (MIC) with Candida albicans [18] is 9.38 µg/mL; in the data set with Bacillus subtilis, above 100 µg/mL; in the data set on Escherichia coli, 37.5 µg/mL; in the data set with Staphylococcus aureus, above 100 µg/mL.
Turning to H-VKRFKKFFRKLKKSV-NH2, the hemolysis at 0.5 h, 320 ug/mL in data set [19] is 9.7%. Besides, in [20], the HC10 is above 320 µg/mL. Also, in [20], the HC50 at 0.5 h was above 320 µg/mL. Further, the MIC is 18.8 µg/mL in the data set with Candida albicans [18], 75 µg/mL in the data set with Bacillus subtilis, 18.8 µg/mL in the data set with Escherichia coli and above 100 µg/mL with Staphylococcus aureus.
On to “H-VKRWKKFWRKWKKWW-NH2 [listing 1 of 2 here]”, for which the hemolysis at 0.5 h, 320 ug/mL in data set [19] was 27.6%. In [20], the HC10 was found to be 51.7 µg/mL and the HC50 at 0.5 h was above 320 µg/mL.
For the compound “H-VKRWKKFWRKWKKWW-NH2 [listing 2 of 2 here]”, the MIC in the data set with Candida albicans [18] is 2.34 µg/mL; with Bacillus subtilis, 4.69 µg/mL; in the data set with Escherichia coli, 18.8 µg/mL; in the data set with Staphylococcus aureus, 4.69 µg/mL.
H-VKRWKKWWRKLKKSV-NH2: the hemolysis at 0.5 h, 320 ug/mL in [19] is 8.7%. In addition, the HC10 in [20] is above 320 µg/mL. The same compound registered an HC50 at 0.5 h in [20] above 320 µg/mL. The minimum inhibitory concentration (MIC) was 9.38 µg/mL in the data set on Candida albicans [18], above 100 µg/mL in the data set on Bacillus subtilis, 18.8 µg/mL in the data set on Escherichia coli and above 100 µg/mL with Staphylococcus aureus.
Regarding “H-VKWRWKKWRWKWKWKV-NH2 [listing 1 of 2 here]”, in data set [19], the hemolysis at 0.5 h, 320 ug/mL was 17.6%. In addition, in data set [20], the HC10 stood at 178.3 µg/mL and the HC50 at 0.5 h was above 320 µg/mL.
With “H-VKWRWKKWRWKWKWKV-NH2 [listing 2 of 2 here]”, the MIC with Candida albicans [18], in the data set on Bacillus subtilis, with Escherichia coli and in the data set on Staphylococcus aureus was above 100 µg/mL each time.
As for H-VKWRWKWKWRWKWKWKV-NH2, the hemolysis at 0.5 h, 320 ug/mL in data set [19] is 30.8%. In data set [20], this compound returned an HC10 of 62.8 µg/mL. In [20], this compound yielded an HC50 at 0.5 h above 320 µg/mL. Besides, the MIC in the data set on Candida albicans [18], in the data set with Bacillus subtilis, in the data set on Escherichia coli and with Staphylococcus aureus was above 100 µg/mL throughout.

As a reminder, the MIC is the least concentration at which growth counts as inhibited. Usually inhibition in vivo stands for the percentage by which the read-out fell short of the control. The HC50 is the concentration that lyses half of the red blood cells. Read a low HC50 as more damage to red cells.
